These results are taken from PubChem BioAssay.

Calls of active or inactive are those of the source.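 Rule for the calls, unless noted: active = visually confirmed hit in the image check and inhibition above 20%; inconclusive = visually confirmed hit but inhibition not above 20%; inactive = no visual hit in the image check.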

A short description of experiment [1]: inhibitors of TNFa-induced NFkB p65 translocation, primary screen, imaging, HUVEC, MLSMR starter and 10KST1 sets (AID 438;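 active = inhibition above 20% together with a positive visual image hit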;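 note: compound added about 3h40 before a 20 min TNFalpha stimulation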;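 for inhibition: signal is the nuclear over cytoplasmic p65 intensity ratio per well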). The settings on record: HUVEC TNFa-induced p65 nuclear translocation; cell count: measured here: nuclei count (cytotoxicity indicator), at 2.08 µM; inhibition: at 2 µM, stronger effect = higher value, 0% TNFa-plus-vehicle, 100% no-TNFa wells.
The nature of experiment [2]: reduction of polyQ htt aggregates in cells – imaging, exon1htt(103Q)mCFP cells, high-content imaging, primary screen (AID 483;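 active = visual image review flags a hit and inhibition of aggregation exceeds 20%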;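 note: compound exposure lasted 3 days before fixation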;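 for nuclei count: percent of the per-plate median nuclei count of sample wells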). Conditions: exon1htt(103Q)mCFP cell line, aggregate imaging, at 2 µM; inhibition of aggregation: stronger effect = higher value; nuclei count: measured here: cell count, toxicity.
Experiment [3] is described as follows: endothelial E-selectin expression blockers – imaging, HUVEC, immunofluorescence, MLSMR starter and 10KST1 sets, primary screen (AID 487).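 For inhibition: signal is fraction of cell area covered by stained E-selectin grains.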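 For nuclei count: 100% = median nuclei count of all wells on the same plate.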 Conditions: HUVEC TNFalpha-induced E-selectin immunofluorescence imaging, at 2 µM; inhibition: stronger effect = higher value; nuclei count: measured here: cell number, toxicity.
For experiment [4], the target named is Voltage-gated potassium channel subunit beta-2 (Rattus norvegicus) (UniProt P62483). The experiment in a line: inhibitors of rat Kvbeta2 reductase activity – biochemical, NADPH fluorescence, primary screen (AID 622;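 active = fluorescence slope higher than the sample average by over 3 SD, cut at about -0.22 in these data, passing the limit was not always enough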;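 note: slope of raw intensity against log time taken from 70 to 1610 s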). Conditions: recombinant KvBeta, 4-cyanobenzaldehyde reduction, at 10 µM, stronger effect = higher value.
The target is the same in experiment [5]. The experiment can be described thus: enhancers of rat Kvbeta2 NADPH turnover – biochemical, NADPH fluorescence, primary screen (AID 623;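 active = NADPH fluorescence slope more negative than the mean of all samples by about 3 SD, 99.7% confidence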;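 note: fluorescence intensity change per second fitted from 20 to 320 s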). Conditions: Recombinant KvBeta, NADPH fluorescence decrease slope, 10 min; at 10 µM; stronger effect = lower value.
For experiment [6], the target named is Muscarinic acetylcholine receptor M4 (Homo sapiens) (UniProt P08173). The experiment can be described thus: M4-linked GIRK flux change, two-sided – cell-based, HEK293 M4/GIRK, thallium flux, BTC-AM, M4 allosteric agonist project, primary screen (AID 625;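 active = fluorescence slope after compound addition differing from the mean of all tested samples at 99.7% confidence, mostly higher but some lower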;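 note: thallium influx through GIRK channels coupled to M4 in HEK293 cells with BTC-AM dye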). Conditions: at 10 µM, actives lie on both sides. The gist of the method: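 Material: HEK293 cells with M4 receptor and GIRK channels; Times: cells overnight at 37 °C, BTC-AM loading 1 h, reads 2 min total; Technique: kinetic BTC-AM fluorescence sampled at 1 Hz, 10 s pre-addition baseline; Read-out basis: slope over 15–24 s of trace normalized to starting intensity; Controls: carbachol positive, DMSO negative.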

Experiment [7] can be described thus: blockers of RIG-like receptor reporter activation – cell-based, Sendai virus stimulus, luciferase, 10K MLSCN set, TLR/RLR signaling modifier project, primary screen (AID 602276;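 active = inhibition at or above 50% at 10 µM; inactive = inhibition below 50%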;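 note: firefly luciferase from ISG56 promoter only with Renilla not read in this screen; 0% = Sendai virus plus DMSO and 100% = medium plus DMSO without virus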). The settings on record: HEK293 RL24 IRF3 luciferase reporter, at 10 µM, stronger effect = higher value. (In general: Reporter assays use an easily measured gene product as a stand-in for the process of interest.)

Experiment [8] in a line: TLR3 IRF3 reporter activation blockers – cell-based, poly I:C stimulus, luciferase, 10K MLSCN set, primary screen (AID 602277;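 active = inhibition of the reporter signal at or above 50%; inactive = inhibition below 50%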). Conditions: HEK293-TLR3 RL24 IRF3 luciferase reporter, at 10 µM, stronger effect = higher value.

Sequence of Muscarinic acetylcholine receptor M4 (Homo sapiens) (P08173 whole entry, looked up): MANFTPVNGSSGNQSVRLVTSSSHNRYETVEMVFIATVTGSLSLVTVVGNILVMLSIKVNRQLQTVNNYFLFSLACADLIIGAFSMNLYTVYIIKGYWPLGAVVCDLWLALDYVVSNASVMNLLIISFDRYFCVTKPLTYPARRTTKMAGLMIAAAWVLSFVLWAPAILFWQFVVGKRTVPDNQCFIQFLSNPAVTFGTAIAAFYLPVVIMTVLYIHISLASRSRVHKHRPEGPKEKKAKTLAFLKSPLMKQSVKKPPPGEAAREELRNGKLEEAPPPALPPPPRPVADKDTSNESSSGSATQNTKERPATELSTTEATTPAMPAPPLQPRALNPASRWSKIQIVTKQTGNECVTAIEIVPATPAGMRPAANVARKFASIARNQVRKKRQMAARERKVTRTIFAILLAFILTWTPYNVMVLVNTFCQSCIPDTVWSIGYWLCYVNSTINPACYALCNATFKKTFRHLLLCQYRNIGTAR
Sequence of Voltage-gated potassium channel subunit beta-2 (Rattus norvegicus) (P62483 whole entry, looked up): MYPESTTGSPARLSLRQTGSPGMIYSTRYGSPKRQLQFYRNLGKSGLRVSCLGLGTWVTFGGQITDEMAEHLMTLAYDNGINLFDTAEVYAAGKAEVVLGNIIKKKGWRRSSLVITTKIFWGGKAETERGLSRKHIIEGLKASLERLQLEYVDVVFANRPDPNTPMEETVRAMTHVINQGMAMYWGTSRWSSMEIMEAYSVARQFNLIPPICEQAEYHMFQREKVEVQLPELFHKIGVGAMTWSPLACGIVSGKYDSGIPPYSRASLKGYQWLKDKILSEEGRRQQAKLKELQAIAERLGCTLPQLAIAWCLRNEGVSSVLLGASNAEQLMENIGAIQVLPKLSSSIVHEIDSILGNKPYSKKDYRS

Usually inhibition stands for the drop in the measured response relative to a control, in per cent. Turning to `COC(=O)c1cn(C(=O)OC)c2ccccc12`, the cell count in experiment [1] is 447. Further, the inhibition in experiment [1] is -2.7% (inactive); in experiment [3] it was -17.8% (inactive); in experiment [7], 13.8% (inactive); in experiment [8], 10.5% (inactive). Moreover, the inhibition of aggregation in experiment [2] is 10.2% (inactive). For the same compound, the nuclei count in experiment [2] and in experiment [3] was 108% each time. For the same compound, the fluorescence slope in experiment [4] is -0.593 (inactive); in experiment [6], 0.00446 (inactive). The NADPH fluorescence slope in experiment [5] is -8.8e-05 (inactive).
For `O=C1CC(Cc2ccccc2)C(=O)N1CCc1ccc2c(c1)OCO2` (centres undefined), in experiment [1], the cell count came out at 480. Besides, the inhibition in experiment [1] was 3.5% (inactive); in experiment [3], -145% (inactive); in experiment [7], -0.603% (inactive); in experiment [8], 9.62% (inactive). Also, the inhibition of aggregation in experiment [2] was -0.2% (inactive). Besides, the nuclei count in experiment [2] worked out at 110%; in experiment [3], 127%. The fluorescence slope in experiment [4] was -0.579 (inactive); in experiment [6], 0.00603 (inactive). The NADPH fluorescence slope in experiment [5] was -1.8e-05 (inactive).
For the compound `COc1ccccc1Nc1nc(N)nc(CSc2nccc(C)n2)n1`, the cell count in experiment [1] stood at 701. For the same compound, the inhibition is -8.6% (inactive) in experiment [1], 28.3% (inactive) in experiment [3], 11.6% (inactive) in experiment [7] and 5.69% (inactive) in experiment [8]. In addition, in experiment [2], the inhibition of aggregation was -9.5% (inactive). Further, the nuclei count in experiment [2] amounted to 99.9%; in experiment [3], 112%. Also, the fluorescence slope in experiment [4] was -0.546 (inactive); in experiment [6], 0.00561 (inactive). For the same compound, the NADPH fluorescence slope in experiment [5] is 4.7e-05 (inactive).
As for `CC(C)CCn1c(N)c(S(=O)(=O)c2cccs2)c2nc3ccccc3nc21`, the cell count in experiment [1] is 652. Further, the inhibition was 2% (inactive) in experiment [1], -67.7% (inactive) in experiment [3], 8.07% (inactive) in experiment [7] and -1.32% (inactive) in experiment [8]. Besides, in experiment [2], the inhibition of aggregation is 0% (inactive). In addition, the nuclei count in experiment [2] came to 105%; in experiment [3], 124%. For the same compound, the figures for the fluorescence slope in experiment [4] and in experiment [6] were -0.398 (inactive) and 0.00628 (inactive), respectively. The NADPH fluorescence slope in experiment [5] was 1.8e-05 (inactive).
As to `COc1ccc(CN2C(=O)c3cccnc3C2Nc2cc(Cl)ccc2OC)cc1` (centres undefined), the cell count in experiment [1] was found to be 482. The inhibition in experiment [1] is 3% (inactive); in experiment [3] it was -26.9% (inactive); in experiment [7], -6.43% (inactive); in experiment [8], -6.33% (inactive). For the same compound, in experiment [2], the inhibition of aggregation is 0.1% (inactive). The nuclei count in experiment [2] was 105%; in experiment [3] it was 112%. For the same compound, the fluorescence slope was -0.445 (inactive) in experiment [4] and 0.00665 (inactive) in experiment [6]. The NADPH fluorescence slope in experiment [5] is 0.00011 (inactive).
For the compound `Cc1nn(Cc2ccccc2Cl)c(C)c1NC(=O)C1C2CCC(O2)C1C(=O)O` (centres undefined), the cell count in experiment [1] was found to be 625. The inhibition in experiment [1] was 7.7% (inactive); in experiment [3], 16.3% (inactive); in experiment [7], -10.5% (inactive); in experiment [8], -23.8% (inactive). For the same compound, the inhibition of aggregation in experiment [2] was 0.3% (inactive). Moreover, the nuclei count in experiment [2] was 101%; in experiment [3], 96.3%. Further, the fluorescence slope in experiment [4] was -0.494 (inactive); in experiment [6] it was 0.00475 (inactive). Further, in experiment [5], the NADPH fluorescence slope is -3.1e-05 (inactive).
Regarding `COc1cccc(CN(C(=O)c2cc3ccccc3oc2=O)C2CC2)c1`, the cell count in experiment [1] is 459. Further, the inhibition was -6.2% (inactive) in experiment [1], -52.3% (inactive) in experiment [3], -43.3% (inactive) in experiment [7] and -136% (inactive) in experiment [8]. Moreover, the inhibition of aggregation in experiment [2] was -16% (inactive). For the same compound, the values for the nuclei count in experiment [2] and in experiment [3] were 108% and 137%, respectively. Further, the fluorescence slope in experiment [4] is -0.51 (inactive); in experiment [6] it was 0.00464 (inactive). For the same compound, the NADPH fluorescence slope in experiment [5] is -2.3e-05 (inactive).
On to `O=C1CC(c2ccccc2)CC(O)=C1C=NCCCN1CCOCC1` (centres undefined), for which the cell count in experiment [1] is 307. Further, the inhibition is 3.9% (inactive) in experiment [1], 49.8% (inactive) in experiment [3], 7.43% (inactive) in experiment [7] and 9.1% (inactive) in experiment [8]. Besides, the inhibition of aggregation in experiment [2] was 22.3% (inactive). Besides, the results for the nuclei count in experiment [2] and in experiment [3] were 88.8% and 69.3%, respectively. Moreover, the fluorescence slope was -0.466 (inactive) in experiment [4] and 0.00557 (inactive) in experiment [6]. The NADPH fluorescence slope in experiment [5] is -4e-06 (inactive).
For `CCOC(=O)c1[nH]c(C)c(C(=O)N(C)C)c1C`, the cell count in experiment [1] is 684. Also, the inhibition in experiment [1] was -10.9% (inactive); in experiment [3], -68% (inactive); in experiment [7] it was -36.1% (inactive); in experiment [8], 99.3% (active). The inhibition of aggregation in experiment [2] is 14.5% (inactive). The nuclei count in experiment [2] is 111%; in experiment [3], 106%. Also, the fluorescence slope in experiment [4] was -0.465 (inactive); in experiment [6] it was 0.00674 (inactive). Also, the NADPH fluorescence slope in experiment [5] is -1.4e-05 (inactive).
As for `COc1ccc(Nc2nc(OC)nc(N3CCN(c4ccc(OC)cc4)CC3)n2)cc1`, the cell count in experiment [1] is 646. For the same compound, the inhibition in experiment [1] was -0.5% (inactive); in experiment [3], -14.1% (inactive); in experiment [7], 14% (inactive); in experiment [8] it was -11.1% (inactive). The inhibition of aggregation in experiment [2] is -13.1% (inactive). Moreover, the nuclei count in experiment [2] was found to be 93.5%; in experiment [3], 100%. Moreover, the values for the fluorescence slope in experiment [4] and in experiment [6] were -0.555 (inactive) and 0.00593 (inactive), respectively. For the same compound, the NADPH fluorescence slope in experiment [5] was -3.4e-05 (inactive).
Take `CSc1ccccc1NC(=O)c1noc2c1CCC2`: the cell count in experiment [1] was found to be 416. In addition, the inhibition was 2.6% (inactive) in experiment [1], -55.8% (inactive) in experiment [3], -12.4% (inactive) in experiment [7] and -50.3% (inactive) in experiment [8]. In addition, the inhibition of aggregation in experiment [2] is -0.9% (inactive). Besides, the nuclei count in experiment [2] is 109%; in experiment [3], 120%. Moreover, the fluorescence slope in experiment [4] is -0.593 (inactive); in experiment [6], 0.00589 (inactive). Besides, in experiment [5], the NADPH fluorescence slope was -8e-06 (inactive).
Turning to `Cc1cc(=O)oc2ccc(OCC(=O)N3CCC(C)CC3)cc12`, the cell count in experiment [1] came out at 400. Also, the inhibition in experiment [1] is -3.9% (inactive); in experiment [3] it was -41.1% (inactive); in experiment [7] it was 17.3% (inactive); in experiment [8], 8.48% (inactive). Moreover, in experiment [2], the inhibition of aggregation was -30.5% (inactive). In addition, the results for the nuclei count in experiment [2] and in experiment [3] were 103% and 104%, respectively. For the same compound, the figures for the fluorescence slope in experiment [4] and in experiment [6] were -0.567 (inactive) and 0.00366 (inactive), respectively. Moreover, the NADPH fluorescence slope in experiment [5] is -4.1e-05 (inactive).
On to `Cc1c(NC(=O)C(C)OC(=O)C(NC(=O)c2ccco2)C(C)C)c(=O)n(-c2ccccc2)n1C` (centres undefined), for which, in experiment [1], the cell count came out at 419. Besides, the inhibition is -8% (inactive) in experiment [1], -25.3% (inactive) in experiment [3], 10.2% (inactive) in experiment [7] and 14.1% (inactive) in experiment [8]. Also, the inhibition of aggregation in experiment [2] is -12.5% (inactive). In addition, the nuclei count in experiment [2] was found to be 105%; in experiment [3], 106%. Also, the fluorescence slope in experiment [4] is -0.276 (inactive); in experiment [6] it was 0.00712 (inactive). Further, the NADPH fluorescence slope in experiment [5] is -5.3e-05 (inactive).
For the compound `COc1ccccc1NC(=O)N(Cc1ccccc1)c1ccccn1`, in experiment [1], the cell count stood at 756. Besides, the inhibition in experiment [1] is 3.2% (inactive); in experiment [3] it was 19.9% (inactive); in experiment [7], -7.55% (inactive); in experiment [8], -38.8% (inactive). Besides, the inhibition of aggregation in experiment [2] is -5.9% (inactive). Further, the results for the nuclei count in experiment [2] and in experiment [3] were 93.7% and 114%, respectively. Besides, the results for the fluorescence slope in experiment [4] and in experiment [6] were -0.581 (inactive) and 0.00744 (inactive), respectively. The NADPH fluorescence slope in experiment [5] is -7e-05 (inactive).
